According to paper PMC2903661 (Bioorganic & medicinal chemistry, 2010):

Legend:
CB2 receptors [1] = target: T1, CB2 receptors (Mus musculus, UniProt P47936); assay: Blocking dissection study in control CD1 mice; type: in vivo; conditions: AM630 3 mg/kg or GW405833 2 mg/kg s.c., 60 min
Procedure, shortened: (§1)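 Control CD1 mice, or CD1 mice 5 days after a single i.p. LPS dose (5 mg/kg in saline, strain O111:B4), received AM630 3 mg/kg or GW405833 2 mg/kg s.c. in DMSO; controls got DMSO vehicle. Radiotracer (~150 GBq/μmol) was given i.v. 30 min later, and tissues were harvested at 60 min and gamma-counted. Whole-brain uptake was %ID/g per body weight normalized by blood; mean ± SD, n=3.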

CB2 receptors [2] = target: T1, CB2 receptors; assay: Blocking dissection study in LPS-5-day-treated CD1 mice; type: in vivo; conditions: for reduction of the specific binding of [11C]1 in whole brain: LPS-5-day mice, AM630 3 mg/kg or GW405833 2 mg/kg s.c., normalized uptake, 60 min, control CD1 mice as measure of non-specific binding
Procedure, shortened: as §1

CB2 receptors [3] = target: T1, CB2 receptors; type: in vivo; conditions: APPswe/PS1dE9 mice
CB2 receptors [4] = target: T1, CB2 receptors; assay: Baseline dissection biodistribution of [11C]1 in control CD1 mice; type: in vivo; conditions: i.v., whole body time-activity curve
Procedure, shortened: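 Male CD-1 mice (23-28 g) received the radiotracer (specific radioactivity ~150 GBq/μmol, in saline) by lateral tail vein. They were killed by cervical dislocation at various times after injection. Organs and brain were removed and dissected on ice, then weighed and gamma-counted (counting error below 3%) against injectate aliquots as standards. Uptake was expressed as %ID/g tissue.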

CB2 receptors [5] = target: T1, CB2 receptors; type: in vivo, mice
Procedure, shortened: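 Male CD1 mice got a single i.p. LPS dose (5 mg/kg in saline, strain O111:B4) 3 or 5 days before i.v. radiotracer; untreated CD1 mice served as controls. At 60 min, cerebellum, hippocampus, cortex, brainstem and rest of brain were dissected, weighed and gamma-counted. Uptake was %ID/g tissue (± SD, n=3), and regional ratios were taken as 5-day LPS over control.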

T1 sequence (P47936 whole entry): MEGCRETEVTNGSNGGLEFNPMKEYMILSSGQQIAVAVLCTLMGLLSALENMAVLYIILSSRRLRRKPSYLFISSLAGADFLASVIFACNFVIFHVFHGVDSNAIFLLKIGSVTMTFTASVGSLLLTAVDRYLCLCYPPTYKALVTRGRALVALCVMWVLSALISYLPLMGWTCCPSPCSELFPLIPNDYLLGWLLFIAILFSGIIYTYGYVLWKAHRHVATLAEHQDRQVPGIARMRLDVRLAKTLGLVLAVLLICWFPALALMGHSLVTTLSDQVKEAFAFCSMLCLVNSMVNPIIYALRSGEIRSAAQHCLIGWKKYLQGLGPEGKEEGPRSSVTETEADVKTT

## COc1ccc2c(c1)c(CCN1CCOCC1)c(C)n2C(=O)c1cccc(Cl)c1Cl [GW405833]
CB2 receptors [1]
  difference in normalized whole brain uptake between baseline and blockade: little difference
CB2 receptors [2]
  reduction of the specific binding of [11C]1 in whole brain: 84%

## COc1ccc(C(=O)c2c(C)n(CCN3CCOCC3)c3cc(I)ccc23)cc1 [AM630]
CB2 receptors [1]
  difference in normalized whole brain uptake between baseline and blockade: little difference
CB2 receptors [2]
  reduction of the specific binding of [11C]1 in whole brain: 78%
CB2 receptors [3]; AM630, 60 min
  reduction of radioactivity uptake by blockade in cerebellum and brainstem: insignificant reduction
  reduction of radioactivity uptake by blockade in cortex and rest of brain: significant reduction
CB2 receptors [3]; AM630 blockade, 60 min, brainstem
  uptake difference between baseline and blockade, brainstem: 29%
CB2 receptors [3]; AM630 blockade, 60 min, cerebellum
  uptake difference between baseline and blockade, cerebellum: 29%
CB2 receptors [3]; AM630 blockade, 60 min, cortex
  uptake difference between baseline and blockade, cortex: 36%
CB2 receptors [3]; AM630 blockade, 60 min, rest of brain
  uptake difference between baseline and blockade, rest of brain: 33%

## Cc1sc(=NC(=O)C2C(C)(C)C2(C)C)n(CCO[11CH3])c1C [[^11C]1]
CB2 receptors [4]; brain
  uptake of [11C]1 in the brain: 0.3 %ID/g tissue
CB2 receptors [4]; heart
  uptake of [11C]1 in the heart: 0.7 %ID/g tissue
CB2 receptors [4]; intestine
  uptake of [11C]1 in the intestine: 1.5 %ID/g tissue
CB2 receptors [4]; kidney
  uptake of [11C]1 in the kidney: 2.2 %ID/g tissue
CB2 receptors [4]; liver
  uptake of [11C]1 in the liver: 4.9 %ID/g tissue
CB2 receptors [4]; spleen
  uptake of [11C]1 in the spleen: 1.3 %ID/g tissue
CB2 receptors [5]; LPS-3-day-treated CD1 mice versus control, all brain regions
  increase of brain uptake versus control mice, LPS three days before (Group 2): insignificant increase
CB2 receptors [5]; LPS-5-day-treated versus control CD1 mice, %ID/g tissue, cerebellum
  regional uptake ratio of Group 3 to Group 1, cerebellum: 1.8
CB2 receptors [5]; LPS-5-day-treated versus control CD1 mice, %ID/g tissue, cortex
  regional uptake ratio of Group 3 to Group 1, cortex: 1.7
CB2 receptors [5]; LPS-5-day-treated versus control CD1 mice, %ID/g tissue, hippocampus
  regional uptake ratio of Group 3 to Group 1, hippocampus: 1.9
CB2 receptors [5]; LPS-5-day-treated versus control CD1 mice, %ID/g tissue, rest of the brain
  regional uptake ratio of Group 3 to Group 1, rest of the brain: 1.5
CB2 receptors [2]; LPS-induced mouse model of neuroinflammation, summary
  specific CB2 cerebral uptake: 78-84%
